pEC50, pKi: −log10 of the molar value. Values after ≈ are worked out from the molar mass of the structure shown. Active and inactive are the calls of the source. The rule behind the calls is not given here.
The molecules below were run against T1, Human rhinovirus A protease (Human rhinovirus sp., UniProt Q4U254) (assay: The compound was tested for reversible inhibition of Human Rhinovirus (HRV) 3C Protease.). Details: not given.
T1 sequence (Q4U254 whole entry): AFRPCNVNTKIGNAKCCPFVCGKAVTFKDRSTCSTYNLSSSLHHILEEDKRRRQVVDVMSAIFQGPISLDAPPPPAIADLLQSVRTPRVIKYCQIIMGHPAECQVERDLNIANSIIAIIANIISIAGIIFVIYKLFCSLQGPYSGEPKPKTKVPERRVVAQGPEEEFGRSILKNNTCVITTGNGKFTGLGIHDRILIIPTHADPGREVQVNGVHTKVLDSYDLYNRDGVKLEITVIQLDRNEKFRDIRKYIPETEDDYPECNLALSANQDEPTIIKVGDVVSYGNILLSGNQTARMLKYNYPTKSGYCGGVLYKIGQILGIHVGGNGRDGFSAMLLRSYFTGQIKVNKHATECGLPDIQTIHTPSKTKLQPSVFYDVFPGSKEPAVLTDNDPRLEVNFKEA

SMILES | pKi
CCOC(=O)/C(C#N)=C/c1cccc(C(N)=O)c1 | 5.82

These molecules were tested on HeLa (assay: Antiviral activity measured as minimal inhibitory concentration using H1HeLa cells (ATCC) infected with HRV-14). Details: Homo sapiens.
Type: functional

SMILES | MIC [µM]
CCOC(=O)c1ccc(OCCC2CCN(c3ccc(C)nn3)CC2)cc1 [PIRODAVIR] | 0.03 (≈ 0.0111 µg/mL)

These molecules were tested on HeLa (assay: Antiviral activity using H1HeLa cells (ATCC) infected with HRV-14 (range)). Details: Homo sapiens.
Type: functional, cell-based
Method in brief: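 H1-HeLa cells were grown in MEM with 10% FBS and infected with HRV-14 at moi 0.08, or mock-infected with medium. Cells were resuspended at 8 × 10^5 cells/mL with drug and read 2 days later by XTT/PMS formazan absorbance at 450/650 nm. EC50 is the concentration restoring formazan to 50% of drug-free uninfected cells. Values come from a single run or the mean of ≥2.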

SMILES | pEC50
CCOC(=O)c1ccc(OCCC2CCN(c3ccc(C)nn3)CC2)cc1 [PIRODAVIR] | 7.70

What follows are molecules tested against T2, Human rhinovirus A protease (Human rhinovirus sp.) (UniProt Q4U254) (assay: Irreversible inhibition of Human Rhinovirus (HRV-14) 3C Protease measured as inactivation constant; inhibition@ 25). Details: concentration not given here.
T2 sequence (whole entry): T1 sequence (Q4U254 whole entry)
Method in brief: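 FRET-based continuous fluorometric assay of 3C protease activity. Reactions were started by adding 50 nM 3CP to 1 µM substrate across three to five inhibitor concentrations. First-order inactivation rate constants were fitted by nonlinear regression at each concentration. kobs/[I] was taken by the slope method, with data adjusted for substrate depletion where needed.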

SMILES | inhibition [%]
CCOC(=O)/C=C/c1cc(C(N)=O)ccc1C | 10

What follows are molecules tested against T1, Human rhinovirus A protease (assay: Inhibition of Human Rhinovirus (HRV-14) 3C Protease). Details: not given.
Method in brief: (§1)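 Serotype 14 3C protease activity was followed by a fluorescence resonance energy transfer substrate assay, and reversible inhibition constants (Ki) were determined from it.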

SMILES | pKi
NC(=O)c1cccc(C=O)c1 | 3.98

What follows are molecules tested against T2, Human rhinovirus A protease (Human rhinovirus sp.) (assay: Irreversible inhibition of Human Rhinovirus (HRV-14) 3C Protease). Details: Rhinovirus B.
Method in brief: (§2)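 For serotype 14 3C protease under irreversible inactivation, reactions were started by adding 50 nM enzyme to 1 µM FRET substrate plus typically three to five inhibitor concentrations, monitored continuously. First-order inactivation rate constants came from nonlinear regression when <20% substrate was consumed; otherwise data were corrected for substrate depletion. kobs/[I] was derived by the slope method.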

SMILES | K obs / 1 [M⁻¹ s⁻¹]
CCOC(=O)/C=C/c1cc(CN(CC)Cc2ccncc2)cc(C(N)=O)c1 | 96
CCOC(=O)/C=C/c1cccc(C(N)=O)c1 | 52
NC(=O)c1cccc(/C=C/C(=O)OCCO)c1 | 42
NC(=O)c1cccc(/C=C/C(=O)OCc2ccccn2)c1 | 57
NC(=O)c1cccc(/C=C/C(=O)OCCc2ccccc2)c1 | 83
CCOC(=O)/C=C/c1cc(CO)cc(C(N)=O)c1 | 54
NC(=O)c1cccc(/C=C/C(=O)OCc2ccccc2)c1 | 25
CCOC(=O)/C=C/c1cc(CN2CCN(c3ccccn3)CC2)cc(C(N)=O)c1 | 269
CCOC(=O)/C=C/c1cc(CN2CCN(c3ncccn3)CC2)cc(C(N)=O)c1 | 163
CCOC(=O)/C=C/c1cc(CN2CCN(C(=O)OCC)CC2)cc(C(N)=O)c1 | 130
COC(=O)/C=C/c1cccc(C(N)=O)c1 | 28
CCOC(=O)/C=C/c1cc(CN2CCN(c3ccccc3C#N)CC2)cc(C(N)=O)c1 | 139
CCOC(=O)/C=C/c1cc(O)cc(C(N)=O)c1 | 47
CCOC(=O)/C=C/c1cc(CSc2nnc(-c3ccccn3)o2)cc(C(N)=O)c1 | 286

The molecules below were run against T2, Human rhinovirus A protease (Human rhinovirus sp.) (assay: Irreversible inhibition of Human Rhinovirus (HRV-14) 3C Protease measured as inactivation constant; no inhibition). Details: not given.
Method in brief: as §2

SMILES | K obs / 1
CCOC(=O)/C=C/c1cccc(C(=O)O)c1 | inactive

What follows are molecules tested against T2, Human rhinovirus A protease (Human rhinovirus sp.) (assay: The compound was tested for irreversible inhibition of Human Rhinovirus (HRV) 3C Protease.). Details: not given.
Method in brief: as §2

SMILES | K obs / 1 [M⁻¹ s⁻¹]
CCOC(=O)/C=C/c1ccc(OCc2ccccc2)c(C(N)=O)c1 | 30

These molecules were tested against T1, Human rhinovirus A protease (assay: The compound was tested for binding affinity of Human Rhinovirus (HRV) 3C Protease.). Details: not given.
Method in brief: as §1

SMILES | pKi
COc1ccc(C(=O)/C=C/c2cccc(C(N)=O)c2)cc1 | 5.74
NC(=O)c1cccc(/C=C/C(=O)c2ccccn2)c1 | 5.74
NC(=O)c1ccc2c(c1)C=CC2=O | 6.92
NC(=O)c1cccc(/C=C/C(=O)c2ccco2)c1 | 5.72
CN(C)c1ccc(C(=O)/C=C/c2cccc(C(N)=O)c2)cc1 | 5.05
CC(=O)/C=C/c1cccc(C(N)=O)c1 | 4.60
NC(=O)c1cccc(/C=C/C(=O)c2ccccc2)c1 | 6.40

From ChEMBL document CHEMBL1132923, “Substituted benzamide inhibitors of human rhinovirus 3C protease: structure-based design, synthesis, and biological evaluation” (J Med Chem, 2000)
